Screening data deposited in PubChem BioAssay by several laboratories.
PMI act satM6P – human PMI activators, high substrate, primary screen, biochemical, fluorescence intensity, near-saturating mannose 6-phosphate | activation factor at 20 µM | AID 1216, 2008 | coupled PMI enzyme assay, resazurin fluorescence, 20 min; active compounds read high; 1 = untreated enzyme, 0 = substrate-free blank | Mannose-6-phosphate isomerase (Homo sapiens), P34949 | 0.34% of 190,000 active;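 active = activation factor of 2 or more at 20 µM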
Target sequence (P34949 whole entry, looked up): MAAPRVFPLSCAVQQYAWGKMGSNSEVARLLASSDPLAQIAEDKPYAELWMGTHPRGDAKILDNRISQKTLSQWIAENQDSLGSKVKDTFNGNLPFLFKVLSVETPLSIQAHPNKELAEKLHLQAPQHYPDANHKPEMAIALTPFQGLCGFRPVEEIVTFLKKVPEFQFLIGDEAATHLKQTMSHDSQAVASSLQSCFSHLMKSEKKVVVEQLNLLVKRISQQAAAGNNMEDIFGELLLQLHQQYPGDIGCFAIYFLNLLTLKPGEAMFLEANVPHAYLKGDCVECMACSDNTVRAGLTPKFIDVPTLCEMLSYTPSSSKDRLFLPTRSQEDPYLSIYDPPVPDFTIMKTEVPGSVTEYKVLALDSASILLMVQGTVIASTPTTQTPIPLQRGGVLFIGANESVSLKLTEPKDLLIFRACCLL
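Test system: human phosphomannose isomerase with PGI, G6PDH, diaphorase coupling enzymes; Amount: PMI at 15 ng/mL final; Reagent: Mannose-6-phosphate 1.0 mM (near-saturating) plus 0.22 mM NADP+; Timing: 20 min, room temperature; Technique: resorufin fluorescence at Ex 544/Em 590 nm; Dosing: 20 µM single dose.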
Lmaj promast – Leishmania major promastigote growth inhibition, primary screen; 9% of 200,000 active; Leishmania major promastigotes, resazurin fluorescence viability; inhibition, % at 10 µM; AID 1063, 2008; in the data active = inhibition above about 50%;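 note: promastigotes grown with compound for 44 hours at 28 °C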
bCat KO growth – primary screen for growth suppressors in beta-catenin knockout HCT116 cells (colon tumor, human); viability, % at 10 µM; HCT116 beta-catenin knockout viability, CellTiter-Glo, 60 h; active compounds read low; 1.5% of 140,000 active;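 active = viability at or under a set limit, the compound median less 4 SD, cut at about 6% in these data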;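 note: 0% = Hyamine 1622 control at 20 µM and 100% = untreated cell control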
PMI activator – activators of human PMI, primary screen, biochemical, fluorescence intensity, near-Km mannose 6-phosphate; Mannose-6-phosphate isomerase (Homo sapiens), P34949; purified human PMI, coupled resazurin fluorescence, 20 min; active compounds read high; 1 = vehicle control, 0 substrate-free wells; activation factor at 20 µM; 0.005% of 190,000 active; AID 1214, 2008;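 active = activation factor of 2 or more at 20 µM, relative to plate controls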
HCT116 PTEN-null – growth suppression of PTEN-null HCT116, primary screen, cell-based, CellTiter-Glo. viability, % at 10 µM. HCT116 PTEN-null viability, 60 h; active compounds read low. 1.2% of 140,000 active. AID 827, 2007;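 active = viability at or below a set limit, 4 SD under the median of all tested compounds, cut at about 3.7% in these data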;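 note: PTEN knockout HCT116 line with beta catenin targeted HCT116 as companion control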
Starred values were filed as active, the others as inactive. This is a sample that favours compounds with a hit; in the whole collection about 9.6% have one here.

How did Cc1ccc(Nc2ccc([N+](=O)[O-])nc2[N+](=O)[O-])cc1 do in these assays?
PMI act satM6P: 0.9; Lmaj promast: 70*; bCat KO growth: 78; PMI activator: 0.9; HCT116 PTEN-null: 73

What do the screens show for `COCCCNCCCCOc1ccc(Br)cc1C`?
PMI act satM6P: 1.1; Lmaj promast: 99*; bCat KO growth: 58; PMI activator: 1.1; HCT116 PTEN-null: 62

What do the screens show for `O=C1CC(/C=C/c2ccccn2)=Nc2ccccc2N1`?
PMI act satM6P: 1.1; Lmaj promast: 82*; PMI activator: 1.3

What do the screens show for `COC(=O)c1c(NC(=O)Cn2cnc([N+](=O)[O-])n2)sc2c1CCC(C)C2` (stereo unspecified)?
PMI act satM6P: 0.9; Lmaj promast: 100*; bCat KO growth: 58; PMI activator: 0.9; HCT116 PTEN-null: 52

What do the screens show for `COc1ccc(S(=O)(=O)CC2(O)CCN(C(=O)C(C)(C)C)CC2)cc1`?
PMI act satM6P: 0.9; Lmaj promast: -7; PMI activator: 1.1

What do the screens show for `CCc1cc2c3c(c1)C1(C(=O)N3C(C)(C)CC2C)C(C#N)=C(N)N2C(=C1C#N)Nc1ccccc12` (stereo unspecified)?
PMI act satM6P: 0.7; Lmaj promast: 32; bCat KO growth: 78; PMI activator: 0.8; HCT116 PTEN-null: 68

What do the screens show for `Cc1c(Cl)cccc1NC(=S)N(Cc1cccnc1)Cc1ccccc1Cl`?
PMI act satM6P: 1; Lmaj promast: 95*; PMI activator: 1

Results for O=C(CN1CCc2[nH]c3ccccc3c2C1)N1CCCCC1 ?
PMI act satM6P: 1; Lmaj promast: -9; bCat KO growth: 92; PMI activator: 0.9; HCT116 PTEN-null: 89

Results for Fc1ccc(-c2cc3nc(-c4ccccc4)cc(N4CCN(CCN5CCOCC5)CC4)n3n2)cc1 ?
PMI act satM6P: 0.9; Lmaj promast: 77*; bCat KO growth: 1.7*; PMI activator: 0.9; HCT116 PTEN-null: 1.6*

How did O=C(Nc1nc2ccc(SC(F)F)cc2s1)c1ccc(NS(=O)(=O)c2ccc(F)c(F)c2)cc1 do in these assays?
PMI act satM6P: 1; Lmaj promast: 69*; bCat KO growth: 72; PMI activator: 0.9; HCT116 PTEN-null: 58

Results for CC(=O)CCS(=O)(=O)c1ccc(Oc2ccc(S(=O)(=O)CCC(C)=O)cc2)cc1 ?
PMI act satM6P: 1; Lmaj promast: 54*; bCat KO growth: 63; PMI activator: 1.1; HCT116 PTEN-null: 78

Results for c1ccc2c(c1)ncn2CCCCOc1ccc2c(c1)CCC2 ?
PMI act satM6P: 1; Lmaj promast: 56*; bCat KO growth: 15; PMI activator: 1; HCT116 PTEN-null: 41

What do the screens show for `Cc1ccc(CSCc2nc3ccccc3[nH]2)cc1`?
PMI act satM6P: 1; Lmaj promast: 26; PMI activator: 1

Results for Cc1cc(C)c[n+](C(C)C(=O)c2ccc(-c3ccccc3)cc2)c1 (stereo unspecified) ?
PMI act satM6P: 1.3; Lmaj promast: 67*; bCat KO growth: 17; PMI activator: 1.2; HCT116 PTEN-null: 15

Results for COc1ccc(N(C(=O)c2cnccn2)C(C(=O)NC2CCCCC2)c2ccc(Cl)cc2)cc1 (stereo unspecified) ?
Lmaj promast: -3

Results for C[N+](C)(C)CCOC(=O)C1(c2ccccc2)CCCC1 ?
PMI act satM6P: 0.9; Lmaj promast: -4; bCat KO growth: 102; PMI activator: 0.8; HCT116 PTEN-null: 98

What do the screens show for `CN(C)CCCN(Cc1ccccc1)C(=S)Nc1ccc(F)c(Cl)c1`?
PMI act satM6P: 0.9; Lmaj promast: 31; PMI activator: 1

Results for O=[N+]([O-])c1ccccc1/C=C/CN1CCCCC1 ?
PMI act satM6P: 1; Lmaj promast: 75*; bCat KO growth: 96; PMI activator: 0.9; HCT116 PTEN-null: 96

Results for O=C1CN(C(=O)CN2CCCC2)C(c2ccccc2)c2cc(Br)ccc2N1 (stereo unspecified) ?
PMI act satM6P: 0.9; Lmaj promast: 64*; bCat KO growth: 87; PMI activator: 0.9; HCT116 PTEN-null: 93

What do the screens show for `COC(=O)c1cc2cc(NS(=O)(=O)c3ccc(C)cc3)ccc2s1`?
PMI act satM6P: 0.9; Lmaj promast: 100*; bCat KO growth: 96; PMI activator: 0.9; HCT116 PTEN-null: 88

How did Cc1ccccc1/C=C\c1nc2ccccc2c(=O)n1Cc1ccccc1 do in these assays?
PMI act satM6P: 1; Lmaj promast: 99*; bCat KO growth: 65; PMI activator: 0.9; HCT116 PTEN-null: 60

What do the screens show for `COc1cccc(CN2CCC(C(=O)N3CCC(C)CC3)CC2)c1`?
PMI act satM6P: 0.9; Lmaj promast: -1; PMI activator: 0.9

Results for Nc1ccccc1-c1nnc(-c2ccccc2N)n1N ?
PMI act satM6P: 0.9; Lmaj promast: -5; PMI activator: 1.1

How did CCN(CC)S(=O)(=O)c1cccc(C(=O)Nc2cc3oc4ccccc4c3cc2OC)c1 do in these assays?
PMI act satM6P: 1; Lmaj promast: 80*; bCat KO growth: 79; PMI activator: 0.9; HCT116 PTEN-null: 91

Results for COCCn1c(COc2cccc(OC)c2)nnc1SCC(=O)N1CCOCC1 ?
PMI act satM6P: 1; Lmaj promast: -2; bCat KO growth: 77; PMI activator: 1; HCT116 PTEN-null: 87

How did O=C(CSc1cccc[n+]1[O-])Nc1ccccc1Oc1ccccc1 do in these assays?
PMI act satM6P: 1.5; Lmaj promast: 100*; PMI activator: 1.2

How did CC(C)Cn1c(-c2ccc(C#N)cc2)nc2c1c(=O)[nH]c(=O)n2CC(C)C do in these assays?
PMI act satM6P: 1; Lmaj promast: 1; bCat KO growth: 84; PMI activator: 1; HCT116 PTEN-null: 95

Results for O=C(COC(=O)c1sc2ccccc2c1Cl)Nc1ncc(Cl)cc1Cl ?
PMI act satM6P: 1.2; Lmaj promast: -2; bCat KO growth: 86; PMI activator: 1.1; HCT116 PTEN-null: 95

What do the screens show for `COc1cccc(CC2(CO)CCCN(Cc3cc4ccccc4[nH]3)C2)c1` (stereo unspecified)?
PMI act satM6P: 0.9; Lmaj promast: 74*; PMI activator: 0.9

What do the screens show for `Cc1ccc(OCCN2CCNCC2)c([N+](=O)[O-])c1`?
PMI act satM6P: 1; Lmaj promast: 26; bCat KO growth: 95; PMI activator: 1.1; HCT116 PTEN-null: 98

What do the screens show for `CCOC(=O)c1ncn2c1C(=O)OC2(C)C`?
PMI act satM6P: 0.9; Lmaj promast: -4; bCat KO growth: 97; PMI activator: 1; HCT116 PTEN-null: 98
